ChEMBL document CHEMBL1821591, “Cytotoxic bipyridines from the marine-derived actinomycete Actinoalloteichus cyanogriseus WH1-2216-6” (J Nat Prod, 2011)
Values after ≈ are worked out from the molar mass of the structure shown.

Tests used:
Candida albicans = experiment: Antimicrobial activity against Candida albicans after 24 hrs by agar dilution method; type: functional
Klebsiella aerogenes = experiment: Antimicrobial activity against Aerobacter aerogenes after 24 hrs by agar dilution method; type: functional
Pseudomonas aeruginosa = experiment: Antimicrobial activity against Pseudomonas aeruginosa after 24 hrs by agar dilution method; type: functional
Escherichia coli = experiment: Antimicrobial activity against Escherichia coli after 24 hrs by agar dilution method; type: functional
HL-60 = experiment: Cytotoxicity against human HL60 cells after 72 hrs by MTT assay; type: functional, cell-based; conditions: HL-60, 72 h
Method in brief: (§1)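 MTT read-out on HL-60, K562 and KB; activity expressed as IC50 in μM.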

A549 = experiment: Cytotoxicity against human A549 cells after 24 hrs by SRB assay; type: functional, cell-based; conditions: A549, 24 h
KB = experiment: Cytotoxicity against human KB cells after 72 hrs by MTT assay; type: functional, cell-based; method in brief: as §1
K562 = experiment: Cytotoxicity against human K562 cells after 72 hrs by MTT assay; type: functional, cell-based; conditions: K562, 72 h; method in brief: as §1

| MIC (Candida albicans) [µM] | MIC (Pseudomonas aeruginosa) [µM] | SMILES | MIC (Klebsiella aerogenes) [µM] | MIC (Escherichia coli) [µM] | IC50 (HL-60) [nM] | IC50 (A549) [nM] | IC50 (KB) [nM] | IC50 (K562) [nM] |
| --- | --- | --- | --- | --- | --- | --- | --- | --- |
| 1.2 | 3.8 | O=C(O)c1cn(C2CC2)c2cc(N3CCNCC3)c(F)cc2c1=O [CIPROFLOXACIN LACTATE] | 0.94 | – | – | – | – | – |
| 21.8 (≈ 5 µg/mL) | 21.8 (≈ 5 µg/mL) | COc1cc(/C=N/O)nc(-c2ccccn2)c1 [CAERULOMYCIN A] | – | 10.9 (≈ 2.5 µg/mL) | 710 | 260 | > 50000 | > 50000 |

| SMILES | MIC (Candida albicans) [µM] | MIC (Pseudomonas aeruginosa) [µM] | MIC (Klebsiella aerogenes) [µM] | MIC (Escherichia coli) [µM] | IC50 (HL-60) [nM] | IC50 (A549) [nM] | IC50 (KB) [nM] | IC50 (K562) [nM] |
| --- | --- | --- | --- | --- | --- | --- | --- | --- |
| CC(=O)N1CCN(c2ccc(OCC3COC(Cn4ccnc4)(c4ccc(Cl)cc4Cl)O3)cc2)CC1 (centres undefined) [KETOCONAZOLE] | 1.2 (≈ 0.638 µg/mL) | 3.8 (≈ 2.02 µg/mL) | 0.94 (≈ 0.5 µg/mL) | 1.9 (≈ 1.01 µg/mL) | – | – | – | – |
